# Measurements of several laboratories.
# Lines come from different studies, so protocols differ.
# Target: Tyrosine-protein kinase Blk (BLK, Homo sapiens, UniProt P51451)
SMILES,effect on,method,concentration,remaining binding [%]
COc1ccnn2ncc(-c3ccnc(N(C)C)n3)c12,binding,,1 µM,100
COc1cnc(Nc2cccc(S(N)(=O)=O)c2)nc1N1CCN(c2ccccc2)CC1,binding,competition with immobilised ligand,1 µM,80
CO[C@@H](C)c1c(Nc2ccc([C@H](N(C)C(=O)C3CCS(=O)(=O)CC3)C(F)(F)F)cc2)cnc2cc(Cl)nn12,cell-free assay,competition with immobilised ligand,1 µM,87
F[C@@H]1CCN(c2nccc(-c3cnn4ncccc34)n2)C1,binding,,1 µM,100
O=C(Nc1c[nH]nc1C(=O)NC1CCNCC1)c1cc(F)cc(F)c1,binding,competition with immobilised ligand,1 µM,83
Cc1cnc(Nc2ccc(C(=O)N3CCC(N4CCCC4)CC3)cc2)nc1-c1cc2ccccc2s1,binding,competition with immobilised ligand,1 µM,74
Cc1nc(C2CCN(C(=O)c3ccc(OC(F)(F)F)cc3N)CC2)c2ncc(N3CCN(C)CC3)cc2n1,cell-free assay,competition with immobilised ligand,1 µM,97
C[C@@H](c1ccc(-n2cnc3c(N)ncnc32)cc1)N1CCc2nn(C)c(Cc3ccccc3)c2C1=O,binding,competition with immobilised ligand,0.1 µM,89
O=C(c1ccc(Nc2nccc(-c3cc4ccccc4s3)n2)cc1)N1CCC(N2CCCC2)CC1,binding,competition with immobilised ligand,1 µM,100
COc1ncc2cc3ccccc3nc2c1C#N,cell-free assay,competition with immobilised ligand,5 µM,87
c1ccc(N2CCN(Cc3nc4ccccc4[nH]3)CC2)nc1,cell-free assay,competition with immobilised ligand,1 µM,100
N[C@H]1CCN(c2nccc(-c3cnn4ncccc34)n2)C1,binding,,1 µM,100
COc1ccc2c(O[C@@H]3C[C@H]4C(=O)N[C@]5(C(=O)O)CC5/C=C\CCCCC[C@H](NC(=O)OC5CCCC5)C(=O)N4C3)cc(-c3csc(NC(=O)C(C)C)n3)nc2c1C (stereo partly shown),cell-free assay,competition with immobilised ligand,1 µM,97
C[C@H]1CCN(c2nccc(-c3cnn4ncccc34)n2)C1,binding,,1 µM,100
CCN1CCN(Cc2ccc(C(=O)Nc3ccc(C)c(Oc4ccc5c(c4)CC(=O)N5)c3)cc2C(F)(F)F)CC1,binding,competition with immobilised ligand,1 µM,93
O=C(c1ccc(Nc2ncc(Cl)c(-c3cc4ccccc4s3)n2)cc1)N1CCC(N2CCCC2)CC1,binding,competition with immobilised ligand,1 µM,100
c1cncc(-c2cccc(Nc3nccc(NC4CCCCC4)n3)c2)c1,binding,competition with immobilised ligand,10 µM,5.8
COc1ccc2c(c1)O[C@H](c1ccc(OC)c(OC)c1)C[C@@H]2NC(=O)C1(c2ccc3c(c2)OC(F)(F)O3)CC1,cell-free assay,competition with immobilised ligand,1 µM,100
c1cnn2ncc(-c3ccnc(N4CCC45COC5)n3)c2c1,binding,,1 µM,100
CNC(=O)[C@@H]1CC[C@@H](n2c(-c3ccc4cnccc4c3)nc3ccc(C(=O)NCc4cccc(C(N)=O)c4)cc32)C1,binding,competition with immobilised ligand,1 µM,91
Nc1cnc(N2CCc3cc(S(=O)(=O)Nc4c(F)cc(Cl)cc4F)cc(N4CCCC4=O)c32)nc1,cell-free assay,competition with immobilised ligand,1 µM,100
CC1CCCN1c1nccc(-c2cnn3ncccc23)n1 (stereo not shown),binding,,1 µM,100
